{"source": "ChEMBL document CHEMBL5724801", "about": "“EUbOPEN Chemogenomics Library - Multiplex” (2024)", "tested_on": "Fibroblast", "assay": "Multiplex assay against human fibroblast", "format": "toxicity, cell-based", "summary_of_the_method": "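Imaging took place on a CQ1 microscope at 37°C and 5% CO2 once compound had been added to live cells stained at seeding with Hoechst33342, BioTracker Green Microtubule Cytoskeleton Dye, MitoTracker Red and Annexin V Alexa Fluor 680. CellPathfinder machine-learning gating classed cells as Hoechst high-intensity objects or normal cells, classed normal cells as having healthy, pyknosed or fragmented nuclei, and classed pyknosed cells as mitotic or apoptotic. Tubulin, mitochondrial-mass and membrane-permeability phenotypes are per cents of the healthy-nucleus cells.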", "key": {"[1]": {"settings": "12 h, 1 µM, compound concentration 1 uM"}, "[2]": {"settings": "12 h, 10 µM, compound concentration 10 uM"}, "[3]": {"settings": "24 h, 1 µM, compound concentration 1 uM"}, "[4]": {"settings": "24 h, 10 µM, compound concentration 10 uM"}, "[5]": {"settings": "48 h, 1 µM, compound concentration 1 uM"}, "[6]": {"settings": "48 h, 10 µM, compound concentration 10 uM"}}, "note": "Where “and” joins values, the source holds several entries; their conditions need not be identical. Equal values may be shown once.", "data": [{"smiles": "C[C@@H]1CN(Cc2ccc(F)cc2)CCN1C(=O)COc1ccc(Cl)cc1NC(N)=O", "note": "[BX 471 FREE BASE]", "values": [{"measurement": "Population Apoptotic (%)", "setting": "[1]", "value": "23% and 38%"}, {"measurement": "Population Fragmented Nuclei (%)", "setting": "[1]", "value": "10% and 26%"}, {"measurement": "Population Healthy Nuclei (%)", "setting": "[1]", "value": "73% and 47%"}, {"measurement": "Population Hoechst High Intensity Objects (%)", "setting": "[1]", "value": "3% and 7%"}, {"measurement": "Population Mitotic Cells (%)", "setting": "[1]", "value": "76% and 61%"}, {"measurement": "Population Normal (%)", "setting": "[1]", "value": "96% and 92%"}, {"measurement": "Population Pyknosed Nuclei (%)", "setting": "[1]", "value": "15% and 26%"}, {"measurement": "Population Tubulin-Different-Phenotype (%)", "setting": "[1]", "value": "35% and 48%"}, {"measurement": "Total Cell Count", "setting": "[1]", "value": "138 and 182"}, {"measurement": "Population Apoptotic (%)", "setting": "[2]", "value": "38% and 40%"}, {"measurement": "Population Fragmented Nuclei (%)", "setting": "[2]", "value": "27% and 36%"}, {"measurement": "Population Healthy Nuclei (%)", "setting": "[2]", "value": "45% and 27%"}, {"measurement": "Population Hoechst High Intensity Objects (%)", "setting": "[2]", "value": "7% and 11%"}, {"measurement": "Population Mitotic Cells (%)", "setting": "[2]", "value": "61% and 60%"}, {"measurement": "Population Normal (%)", "setting": "[2]", "value": "92% and 88%"}, {"measurement": "Population Pyknosed Nuclei (%)", "setting": "[2]", "value": "26% and 35%"}, {"measurement": "Population Tubulin-Different-Phenotype (%)", "setting": "[2]", "value": "81% and 77%"}, {"measurement": "Total Cell Count", "setting": "[2]", "value": "240 and 126"}, {"measurement": "Population Apoptotic (%)", "setting": "[3]", "value": "52% and 51%"}, {"measurement": "Population Fragmented Nuclei (%)", "setting": "[3]", "value": "13% and 20%"}, {"measurement": "Population Healthy Nuclei (%)", "setting": "[3]", "value": "74% and 52%"}, {"measurement": "Population Hoechst High Intensity Objects (%)", "setting": "[3]", "value": "0% and 6%"}, {"measurement": "Population Mitotic Cells (%)", "setting": "[3]", "value": "47% and 48%"}, {"measurement": "Population Normal (%)", "setting": "[3]", "value": "99% and 93%"}, {"measurement": "Population Pyknosed Nuclei (%)", "setting": "[3]", "value": "11% and 27%"}, {"measurement": "Population Tubulin-Different-Phenotype (%)", "setting": "[3]", "value": "33% and 52%"}, {"measurement": "Total Cell Count", "setting": "[3]", "value": "147 and 160"}, {"measurement": "Population Apoptotic (%)", "setting": "[4]", "value": "43% and 46%"}, {"measurement": "Population Fragmented Nuclei (%)", "setting": "[4]", "value": "28% and 34%"}, {"measurement": "Population Healthy Nuclei (%)", "setting": "[4]", "value": "43% and 36%"}, {"measurement": "Population Hoechst High Intensity Objects (%)", "setting": "[4]", "value": "4% and 8%"}, {"measurement": "Population Mitotic Cells (%)", "setting": "[4]", "value": "56% and 53%"}, {"measurement": "Population Normal (%)", "setting": "[4]", "value": "95% and 91%"}, {"measurement": "Population Pyknosed Nuclei (%)", "setting": "[4]", "value": "28% and 29%"}, {"measurement": "Population Tubulin-Different-Phenotype (%)", "setting": "[4]", "value": "75% and 89%"}, {"measurement": "Total Cell Count", "setting": "[4]", "value": "225 and 118"}, {"measurement": "Population Apoptotic (%)", "setting": "[5]", "value": "55% and 63%"}, {"measurement": "Population Fragmented Nuclei (%)", "setting": "[5]", "value": "16% and 31%"}, {"measurement": "Population Healthy Nuclei (%)", "setting": "[5]", "value": "67% and 55%"}, {"measurement": "Population Hoechst High Intensity Objects (%)", "setting": "[5]", "value": 5, "unit": "%"}, {"measurement": "Population Mitotic Cells (%)", "setting": "[5]", "value": "45% and 36%"}, {"measurement": "Population Normal (%)", "setting": "[5]", "value": "94% and 97%"}, {"measurement": "Population Pyknosed Nuclei (%)", "setting": "[5]", "value": "15% and 13%"}, {"measurement": "Population Tubulin-Different-Phenotype (%)", "setting": "[5]", "value": "40% and 54%"}, {"measurement": "Total Cell Count", "setting": "[5]", "value": "138 and 172"}, {"measurement": "Population Apoptotic (%)", "setting": "[6]", "value": "58% and 41%"}, {"measurement": "Population Fragmented Nuclei (%)", "setting": "[6]", "value": "31% and 42%"}, {"measurement": "Population Healthy Nuclei (%)", "setting": "[6]", "value": "49% and 42%"}, {"measurement": "Population Hoechst High Intensity Objects (%)", "setting": "[6]", "value": "7% and 6%"}, {"measurement": "Population Mitotic Cells (%)", "setting": "[6]", "value": "41% and 58%"}, {"measurement": "Population Normal (%)", "setting": "[6]", "value": "92% and 93%"}, {"measurement": "Population Pyknosed Nuclei (%)", "setting": "[6]", "value": "18% and 14%"}, {"measurement": "Population Tubulin-Different-Phenotype (%)", "setting": "[6]", "value": "77% and 91%"}, {"measurement": "Total Cell Count", "setting": "[6]", "value": "234 and 122"}]}, {"smiles": "COc1cc(C(=O)N(CCCc2ccccc2)Cc2ccc(CC(=O)O)cc2)cc(OC)c1C", "values": [{"measurement": "Population Apoptotic (%)", "setting": "[1]", "value": "63% and 42%"}, {"measurement": "Population Fragmented Nuclei (%)", "setting": "[1]", "value": "14% and 37%"}, {"measurement": "Population Healthy Nuclei (%)", "setting": "[1]", "value": "73% and 45%"}, {"measurement": "Population Hoechst High Intensity Objects (%)", "setting": "[1]", "value": "2% and 4%"}, {"measurement": "Population Membrane Permeable-Phenotype (%)", "setting": "[1]", "value": "0% and 11%"}, {"measurement": "Population Mitochondria Different-Phenotype (%)", "setting": "[1]", "value": "0% and 5%"}, {"measurement": "Population Mitotic Cells (%)", "setting": "[1]", "value": "36% and 57%"}, {"measurement": "Population Normal (%)", "setting": "[1]", "value": "97% and 95%"}, {"measurement": "Population Pyknosed Nuclei (%)", "setting": "[1]", "value": "12% and 16%"}, {"measurement": "Population Tubulin-Different-Phenotype (%)", "setting": "[1]", "value": "15% and 36%"}, {"measurement": "Total Cell Count", "setting": "[1]", "value": "160 and 176"}, {"measurement": "Population Apoptotic (%)", "setting": "[2]", "value": "41% and 45%"}, {"measurement": "Population Fragmented Nuclei (%)", "setting": "[2]", "value": "16% and 25%"}, {"measurement": "Population Healthy Nuclei (%)", "setting": "[2]", "value": "70% and 61%"}, {"measurement": "Population Hoechst High Intensity Objects (%)", "setting": "[2]", "value": "2% and 4%"}, {"measurement": "Population Membrane Permeable-Phenotype (%)", "setting": "[2]", "value": "0% and 7%"}, {"measurement": "Population Mitochondria Different-Phenotype (%)", "setting": "[2]", "value": "5% and 4%"}, {"measurement": "Population Mitotic Cells (%)", "setting": "[2]", "value": "58% and 54%"}, {"measurement": "Population Normal (%)", "setting": "[2]", "value": "97% and 95%"}, {"measurement": "Population Pyknosed Nuclei (%)", "setting": "[2]", "value": "12% and 13%"}, {"measurement": "Population Tubulin-Different-Phenotype (%)", "setting": "[2]", "value": "28% and 47%"}, {"measurement": "Total Cell Count", "setting": "[2]", "value": "197 and 181"}, {"measurement": "Population Apoptotic (%)", "setting": "[3]", "value": "68% and 52%"}, {"measurement": "Population Healthy Nuclei (%)", "setting": "[3]", "value": "77% and 41%"}, {"measurement": "Population Hoechst High Intensity Objects (%)", "setting": "[3]", "value": "1% and 4%"}, {"measurement": "Population Membrane Permeable-Phenotype (%)", "setting": "[3]", "value": "0% and 1%"}, {"measurement": "Population Mitochondria Different-Phenotype (%)", "setting": "[3]", "value": "0% and 6%"}, {"measurement": "Population Mitotic Cells (%)", "setting": "[3]", "value": "31% and 48%"}, {"measurement": "Population Normal (%)", "setting": "[3]", "value": "98% and 95%"}, {"measurement": "Population Pyknosed Nuclei (%)", "setting": "[3]", "value": "10% and 13%"}, {"measurement": "Population Tubulin-Different-Phenotype (%)", "setting": "[3]", "value": "13% and 28%"}, {"measurement": "Total Cell Count", "setting": "[3]", "value": "156 and 189"}, {"measurement": "Population Apoptotic (%)", "setting": "[4]", "value": "55% and 40%"}, {"measurement": "Population Fragmented Nuclei (%)", "setting": "[4]", "value": "12% and 25%"}, {"measurement": "Population Healthy Nuclei (%)", "setting": "[4]", "value": "76% and 61%"}, {"measurement": "Population Hoechst High Intensity Objects (%)", "setting": "[4]", "value": "1% and 4%"}, {"measurement": "Population Membrane Permeable-Phenotype (%)", "setting": "[4]", "value": "1% and 5%"}, {"measurement": "Population Mitochondria Different-Phenotype (%)", "setting": "[4]", "value": "6% and 0%"}, {"measurement": "Population Mitotic Cells (%)", "setting": "[4]", "value": "45% and 59%"}, {"measurement": "Population Normal (%)", "setting": "[4]", "value": "98% and 96%"}, {"measurement": "Population Pyknosed Nuclei (%)", "setting": "[4]", "value": "10% and 13%"}, {"measurement": "Population Tubulin-Different-Phenotype (%)", "setting": "[4]", "value": "25% and 41%"}, {"measurement": "Total Cell Count", "setting": "[4]", "value": "192 and 175"}, {"measurement": "Population Apoptotic (%)", "setting": "[5]", "value": "90% and 52%"}, {"measurement": "Population Fragmented Nuclei (%)", "setting": "[5]", "value": "21% and 50%"}, {"measurement": "Population Healthy Nuclei (%)", "setting": "[5]", "value": "72% and 41%"}, {"measurement": "Population Hoechst High Intensity Objects (%)", "setting": "[5]", "value": "1% and 2%"}, {"measurement": "Population Membrane Permeable-Phenotype (%)", "setting": "[5]", "value": "0% and 3%"}, {"measurement": "Population Mitochondria Different-Phenotype (%)", "setting": "[5]", "value": "0% and 9%"}, {"measurement": "Population Normal (%)", "setting": "[5]", "value": "98% and 97%"}, {"measurement": "Population Pyknosed Nuclei (%)", "setting": "[5]", "value": "6% and 8%"}, {"measurement": "Population Tubulin-Different-Phenotype (%)", "setting": "[5]", "value": "17% and 40%"}, {"measurement": "Total Cell Count", "setting": "[5]", "value": "168 and 211"}, {"measurement": "Population Apoptotic (%)", "setting": "[6]", "value": "77% and 58%"}, {"measurement": "Population Fragmented Nuclei (%)", "setting": "[6]", "value": "25% and 38%"}, {"measurement": "Population Healthy Nuclei (%)", "setting": "[6]", "value": "65% and 54%"}, {"measurement": "Population Hoechst High Intensity Objects (%)", "setting": "[6]", "value": "2% and 5%"}, {"measurement": "Population Membrane Permeable-Phenotype (%)", "setting": "[6]", "value": "1% and 5%"}, {"measurement": "Population Mitochondria Different-Phenotype (%)", "setting": "[6]", "value": "5% and 3%"}, {"measurement": "Population Mitotic Cells (%)", "setting": "[6]", "value": "22% and 41%"}, {"measurement": "Population Normal (%)", "setting": "[6]", "value": "97% and 94%"}, {"measurement": "Population Pyknosed Nuclei (%)", "setting": "[6]", "value": "9% and 6%"}, {"measurement": "Population Tubulin-Different-Phenotype (%)", "setting": "[6]", "value": "32% and 46%"}, {"measurement": "Total Cell Count", "setting": "[6]", "value": "195 and 187"}]}]}
